Test results taken from ChEMBL document CHEMBL3352149, “Promiscuity and selectivity in covalent enzyme inhibition: a systematic study of electrophilic fragments” (J Med Chem, 2014).

Legend:
[1] = molecular target: Genome polyprotein (dengue virus type 2) (UniProt P12823); experiment: Inhibition of Dengue virus serotype 2 NS2B-NS3 protease at 50 uM
Escherichia coli [2] = experiment: Inhibition of wild-type Escherichia coli MurB compound preincubated for 10 mins before substrate addition at 25 uM measured after 15 mins by LC-MS method
Method in brief: (§1)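 E. coli wild-type enzyme (4 nM) was preincubated with 25 μM compound for 10 min at 37 °C. Enzymatically generated nucleotide-sugar substrate (~200 μM) plus ATP (~200 μM), or NADPH 200 μM for MurB, was added for 10 min. Reactions were started with amino-acid cosubstrate (MurC–F) or EP-UNAG (MurB), run 15 min at 37 °C, and quenched with formic acid. Product was measured by negative-ESI LC-MS EIC peak area. MgCl2: MurC 10, MurD/E 2, MurF 5 mM; MurB had 5 mM KCl. All in 50 mM NH4HCO3, 0.07% BSA, 1% DMSO; triplicate.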

[3] = molecular target: Methionine aminopeptidase 1 (Homo sapiens) (UniProt P53582); experiment: Inhibition of human MetAP at 25 uM after 20 mins by HPLC analysis
Method in brief: (§2)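 Endpoint assay. Enzyme (50 nM) was preincubated with 25 μM compound for 20 min at 37 °C in 50 mM Tris pH 7.5, 100 mM NaCl, 100 μM CoCl2, 0.075% BSA. MGMM substrate (400 μM) was then added for 15 min (human MetAP-1) or 20 min (E. coli MetAP). Reactions were stopped with TFA. GMM product was quantified by RP-HPLC, UV 214 nm. Triplicate.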

Escherichia coli [4] = experiment: Inhibition of wild-type Escherichia coli MurA compound preincubated for 10 mins before substrate addition at 25 uM measured after 15 mins by LC-MS method
Escherichia coli [5] = experiment: Inhibition of wild-type Escherichia coli MurE compound preincubated for 10 mins before substrate addition at 25 uM measured after 15 mins by LC-MS method; method in brief: as §1
Escherichia coli [6] = experiment: Inhibition of wild-type Escherichia coli MurC compound preincubated for 10 mins before substrate addition at 25 uM measured after 15 mins by LC-MS method; method in brief: as §1
Escherichia coli [7] = experiment: Inhibition of Escherichia coli MetAP at 25 uM after 20 mins by HPLC analysis; method in brief: as §2
Escherichia coli [8] = experiment: Inhibition of wild-type Escherichia coli MurF compound preincubated for 10 mins before substrate addition at 25 uM measured after 15 mins by LC-MS method; method in brief: as §1
[9] = molecular target: Genome polyprotein (West Nile virus) (UniProt P06935); experiment: Inhibition of West Nile virus NS2B-NS3 protease at 50 uM
Sequence of Genome polyprotein (West Nile virus) (P06935 whole entry): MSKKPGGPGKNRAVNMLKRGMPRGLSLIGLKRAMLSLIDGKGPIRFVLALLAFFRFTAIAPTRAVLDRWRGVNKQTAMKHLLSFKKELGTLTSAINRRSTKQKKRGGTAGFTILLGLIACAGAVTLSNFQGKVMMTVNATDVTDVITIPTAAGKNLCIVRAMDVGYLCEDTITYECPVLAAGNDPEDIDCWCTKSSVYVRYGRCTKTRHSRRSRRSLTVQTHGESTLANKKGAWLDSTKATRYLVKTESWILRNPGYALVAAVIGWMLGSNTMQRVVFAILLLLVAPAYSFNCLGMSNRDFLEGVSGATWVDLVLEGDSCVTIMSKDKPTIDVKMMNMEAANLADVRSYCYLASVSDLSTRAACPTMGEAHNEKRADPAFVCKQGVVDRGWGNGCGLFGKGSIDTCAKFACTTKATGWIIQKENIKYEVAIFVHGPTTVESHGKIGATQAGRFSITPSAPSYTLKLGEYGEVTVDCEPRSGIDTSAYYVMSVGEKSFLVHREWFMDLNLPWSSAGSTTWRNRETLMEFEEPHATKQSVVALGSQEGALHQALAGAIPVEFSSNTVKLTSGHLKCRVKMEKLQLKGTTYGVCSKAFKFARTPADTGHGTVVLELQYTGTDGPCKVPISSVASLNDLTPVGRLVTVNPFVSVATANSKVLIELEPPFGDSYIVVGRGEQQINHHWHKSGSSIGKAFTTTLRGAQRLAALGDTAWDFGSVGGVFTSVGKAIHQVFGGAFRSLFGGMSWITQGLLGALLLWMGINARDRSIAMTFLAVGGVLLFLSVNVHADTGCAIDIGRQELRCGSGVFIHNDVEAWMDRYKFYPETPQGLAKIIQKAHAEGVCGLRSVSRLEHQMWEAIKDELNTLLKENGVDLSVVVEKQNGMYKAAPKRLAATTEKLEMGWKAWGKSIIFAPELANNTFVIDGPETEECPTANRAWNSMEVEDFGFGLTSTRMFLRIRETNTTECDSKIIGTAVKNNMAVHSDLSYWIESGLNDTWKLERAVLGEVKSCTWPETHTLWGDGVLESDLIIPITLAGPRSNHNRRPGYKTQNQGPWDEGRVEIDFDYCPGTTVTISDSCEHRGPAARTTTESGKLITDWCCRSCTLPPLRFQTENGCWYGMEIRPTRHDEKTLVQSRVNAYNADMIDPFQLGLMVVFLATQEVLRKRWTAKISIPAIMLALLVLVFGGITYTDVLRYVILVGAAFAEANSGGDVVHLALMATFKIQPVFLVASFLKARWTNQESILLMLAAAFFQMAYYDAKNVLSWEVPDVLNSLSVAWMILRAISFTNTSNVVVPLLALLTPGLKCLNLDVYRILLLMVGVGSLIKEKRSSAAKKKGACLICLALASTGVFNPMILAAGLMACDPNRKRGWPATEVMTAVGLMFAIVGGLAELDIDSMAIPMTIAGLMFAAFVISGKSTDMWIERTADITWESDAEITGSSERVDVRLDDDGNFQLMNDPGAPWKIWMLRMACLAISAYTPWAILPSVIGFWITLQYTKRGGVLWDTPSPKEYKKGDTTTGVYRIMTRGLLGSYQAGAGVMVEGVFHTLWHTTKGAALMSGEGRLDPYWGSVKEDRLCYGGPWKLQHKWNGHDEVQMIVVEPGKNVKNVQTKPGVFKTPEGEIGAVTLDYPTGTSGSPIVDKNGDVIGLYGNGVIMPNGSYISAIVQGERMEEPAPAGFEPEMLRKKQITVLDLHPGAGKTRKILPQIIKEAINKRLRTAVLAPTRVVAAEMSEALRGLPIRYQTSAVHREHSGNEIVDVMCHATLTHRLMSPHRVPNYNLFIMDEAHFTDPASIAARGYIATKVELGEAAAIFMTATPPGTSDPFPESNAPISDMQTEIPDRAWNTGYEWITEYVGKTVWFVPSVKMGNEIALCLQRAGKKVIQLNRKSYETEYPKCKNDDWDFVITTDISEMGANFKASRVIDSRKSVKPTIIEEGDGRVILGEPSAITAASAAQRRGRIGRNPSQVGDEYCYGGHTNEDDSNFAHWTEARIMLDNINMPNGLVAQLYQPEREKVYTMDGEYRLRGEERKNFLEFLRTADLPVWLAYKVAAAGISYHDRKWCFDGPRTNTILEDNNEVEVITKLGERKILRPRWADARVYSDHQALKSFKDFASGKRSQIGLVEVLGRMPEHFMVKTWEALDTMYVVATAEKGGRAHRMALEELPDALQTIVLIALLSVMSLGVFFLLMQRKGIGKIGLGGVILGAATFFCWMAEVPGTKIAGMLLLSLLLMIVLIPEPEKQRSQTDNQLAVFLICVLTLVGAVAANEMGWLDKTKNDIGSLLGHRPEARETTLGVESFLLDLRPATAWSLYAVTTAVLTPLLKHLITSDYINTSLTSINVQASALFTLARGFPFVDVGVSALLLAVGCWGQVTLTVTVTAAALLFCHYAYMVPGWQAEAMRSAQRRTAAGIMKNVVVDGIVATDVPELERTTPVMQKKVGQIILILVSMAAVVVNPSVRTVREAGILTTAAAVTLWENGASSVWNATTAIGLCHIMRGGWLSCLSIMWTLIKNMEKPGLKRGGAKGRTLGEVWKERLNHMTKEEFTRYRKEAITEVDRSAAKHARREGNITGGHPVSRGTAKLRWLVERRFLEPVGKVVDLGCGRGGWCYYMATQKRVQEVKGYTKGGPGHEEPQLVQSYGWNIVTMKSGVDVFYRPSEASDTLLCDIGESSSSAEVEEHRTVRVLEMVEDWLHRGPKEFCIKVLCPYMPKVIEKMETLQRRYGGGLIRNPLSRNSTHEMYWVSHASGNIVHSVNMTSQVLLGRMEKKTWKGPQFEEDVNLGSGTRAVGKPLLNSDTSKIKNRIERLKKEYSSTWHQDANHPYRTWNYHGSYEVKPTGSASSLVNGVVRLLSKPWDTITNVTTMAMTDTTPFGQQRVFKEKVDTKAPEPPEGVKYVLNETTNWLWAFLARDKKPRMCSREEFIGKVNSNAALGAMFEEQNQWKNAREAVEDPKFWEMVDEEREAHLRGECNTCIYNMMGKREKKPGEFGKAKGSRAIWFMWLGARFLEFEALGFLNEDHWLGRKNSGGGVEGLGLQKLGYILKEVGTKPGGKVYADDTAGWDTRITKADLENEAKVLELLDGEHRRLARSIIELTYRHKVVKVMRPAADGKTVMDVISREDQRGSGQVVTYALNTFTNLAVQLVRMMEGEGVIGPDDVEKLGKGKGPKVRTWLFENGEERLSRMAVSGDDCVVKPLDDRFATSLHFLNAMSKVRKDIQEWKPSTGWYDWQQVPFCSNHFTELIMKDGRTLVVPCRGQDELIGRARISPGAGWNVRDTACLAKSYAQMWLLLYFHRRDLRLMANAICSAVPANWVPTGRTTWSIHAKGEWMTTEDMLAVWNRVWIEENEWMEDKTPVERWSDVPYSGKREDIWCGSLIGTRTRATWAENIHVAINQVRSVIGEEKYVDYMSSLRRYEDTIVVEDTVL

Escherichia coli [10] = experiment: Inhibition of wild-type Escherichia coli MurD compound preincubated for 10 mins before substrate addition at 25 uM measured after 15 mins by LC-MS method; method in brief: as §1
[11] = GSH reactivity of the compound assessed as adducts formation by RP-HPLC analysis
Method in brief: (§3)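 Fresh aqueous glutathione (10 mM solution) was added to 50 mM Tris-maleate buffer, pH 7.5. The reaction was started with compound from 10 mM DMSO stock (final 250 μM). Mixtures were followed by reversed-phase HPLC on an ODS column with a gradient to 100% B; rate constants are given in l·mol⁻¹·s⁻¹.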

HeLa = experiment: Cytotoxicity against human HeLa cells assessed as reduction in cell viability after 24 hrs by CellTiter-Blue assay; type: cell-based
Method in brief: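 HeLa cells seeded in triplicate at 5×10^3 cells/well and grown 24 h at 37 °C/5% CO2. Compounds at varying concentrations were added as a 2x stock in phenol-red-free DMEM with FBS, penicillin/streptomycin, sodium pyruvate and L-glutamine, then left 24 h. Medium was replaced with CellTiter-Blue medium for 3 h. A570/A610 was read after background subtraction, as % of untreated controls; EC50 derived.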

Prothrombin (Bos taurus) = Prothrombin (Bos taurus) (UniProt P00735); experiment: Inhibition of Bovine thrombin using Boc-Val-Pro-Arg-AMC as substrate compound preincubated at 25 uM for 15 mins by fluorescence assay
Method in brief: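 Bovine thrombin (final 10 nM) was preincubated 15 min with 25 μM compound in 50 mM Tris-HCl pH 7.5, 150 mM NaCl, 0.05% Tween 20. The reaction was started with Boc-Val-Pro-Arg-AMC (50 μM final). Fluorescence (ex 355/em 460 nm) was monitored continuously for 10 min; activity taken as slope (RFU/s). Triplicate.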

[12] = GSH reactivity of the compound assessed as adducts formation meaured over 3 hrs by RP-HPLC analysis; method in brief: as §3

Row | Compound | inhibition [1] | inhibition (Escherichia coli [2]) | inhibition [3] | inhibition (Escherichia coli [4]) | inhibition (Escherichia coli [5]) | inhibition (Escherichia coli [6]) | inhibition (Escherichia coli [7]) | inhibition (Escherichia coli [8]) | inhibition [9] | inhibition (Escherichia coli [10]) | Activity [11] | EC50 (HeLa) | inhibition (Prothrombin (Bos taurus)) | Activity [12]
1 | C=CCNCCCC | < 15% | 19% | < 15% | < 15% | < 15% | < 15% | < 15% | < 15% | < 15% | < 15% | < 0.1 L/mol/s | > 100 µM | < 15% | 
2 | C=CC(=O)NCCc1ccccc1 | < 15% | < 15% | < 15% | < 15% | < 15% | < 15% | < 15% | < 15% | < 15% | < 15% | < 0.1 L/mol/s |  | < 15% | < 5%
3 | C=CC(=O)NC1CCCC1 | < 15% | < 15% | 17% | < 15% | < 15% | < 15% | < 15% | < 15% | < 15% | < 15% | < 0.1 L/mol/s |  | < 15% | < 5%
4 | C=CCNC | < 15% | < 15% | < 15% | < 15% | < 15% | < 15% | < 15% | < 15% | < 15% | < 15% | < 0.1 L/mol/s |  | < 15% | 
5 | C=CCNC(CCCC)C(=O)OC (stereo not given) | < 15% | < 15% | < 15% | < 15% | < 15% | < 15% | < 15% | < 15% | < 15% | < 15% | < 0.1 L/mol/s |  | < 15% | 
6 | CCCCNC(=O)CCl | < 15% | < 15% | < 15% | < 15% | 15% | < 15% | < 15% | < 15% | < 15% | < 15% | < 0.1 L/mol/s | > 100 µM | < 15% | 
7 | N#CCNC(=O)/C=C/c1ccccc1 | 17% | < 15% | < 15% | < 15% | < 15% | < 15% | < 15% | < 15% | 18% | < 17% | < 0.1 L/mol/s | > 100 µM | < 15% | 
8 | Cc1ccc(NC(=O)n2ccnc2)cc1 | < 15% | < 15% | < 15% | < 15% | < 15% | < 15% | < 15% | < 15% | < 15% | < 15% | < 0.1 L/mol/s |  | < 15% | 
9 | N#CCC(=O)NC1CCCC1 | < 15% | < 15% | < 15% | < 15% | 16% | < 15% | < 15% | < 15% | < 15% | < 15% | < 0.1 L/mol/s |  | < 15% | 
10 | N#CCC(=O)NCCc1ccccc1 | < 15% | < 15% | < 15% | < 15% | < 15% | < 15% | < 15% | < 15% | 22% | < 15% | < 0.1 L/mol/s |  | < 15% | 
11 | N#CCC(=O)Nc1ccc(F)cc1 | < 15% | < 15% | < 15% | < 15% | < 15% | < 15% | < 15% | < 15% | < 15% | < 15% | < 0.1 L/mol/s |  | < 15% | 
12 | N#CCNC(=O)c1ccccc1 | < 15% | 17% | < 15% | < 15% | < 15% | < 15% | < 15% | < 15% | 23% | < 15% | < 0.1 L/mol/s | > 100 µM | < 15% | 
13 | O=C(CCl)Nc1ccc(F)cc1 | < 15% | < 15% | < 15% | < 15% | < 15% | < 15% | < 15% | < 15% | < 15% | < 15% | < 0.1 L/mol/s |  | < 15% | 
14 | C=CCNc1ccc(F)cc1 | < 15% | 17% | < 15% | < 15% | < 15% | < 15% | < 15% | < 15% | < 15% | < 15% | < 0.1 L/mol/s |  | < 15% | 
15 | CCCCC(N)C(=O)OC (stereo not given) | < 15% | < 22% | < 15% | < 15% | 17% | < 15% | < 15% | < 15% | < 15% | 18% | < 0.1 L/mol/s |  | < 15% | 
16 | CCCCNC(=O)CC#N | < 15% | < 15% | < 15% | < 15% | < 15% | < 15% | < 15% | < 15% | < 15% | < 15% | < 0.1 L/mol/s | > 100 µM | < 15% | 
17 | C=CCNc1ccccc1 | < 15% | < 15% | 22% | 16% | < 15% | < 15% | < 15% | < 15% | < 15% | < 15% | < 0.1 L/mol/s | > 100 µM | < 15% | 
18 | Cc1ccc(NC(=O)CC#N)cc1 | < 15% | < 15% | < 15% | < 15% | < 15% | < 15% | < 15% | < 15% | < 15% | < 15% | < 0.1 L/mol/s |  | < 15% | 
19 | C=CCNCc1ccccc1 | < 15% | < 15% | < 15% | < 15% | < 15% | < 15% | < 15% | < 15% | < 15% | < 15% | < 0.1 L/mol/s |  | < 15% | 
20 | N#CCC(=O)Nc1ccc([N+](=O)[O-])cc1 | < 15% | < 15% | < 15% | < 15% | < 15% | < 15% | < 15% | < 15% | < 15% | < 15% | < 0.1 L/mol/s |  | < 15% | 
21 | C=CCNCCc1ccccc1 | < 15% | < 15% | < 15% | < 15% | < 15% | < 15% | < 15% | < 15% | < 15% | < 15% | < 0.1 L/mol/s |  | < 15% | 
